Laboratory results taken from ChEMBL document CHEMBL2331392, “Antiviral phenolic compounds from Arundina gramnifolia” (J Nat Prod, 2013).
In brackets after ≈: the same amount, converted by molar mass.

Experiments:
[1] = system: Human immunodeficiency virus 1; test: Antiviral activity against HIV-1 3B infected in human C8166 cells assessed as inhibition of syncytia formation after 3 days; type: functional, organism-based; settings: Human immunodeficiency virus 1, 3B, C8166, 72 h
[2] = Cytotoxicity against human C8166 cells assessed as inhibition of cell viability after 3 days by MTT assay; type: cell-based
How it was run: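 C8166 cells tested with the MTT method. Cytotoxicity reported as CC50. Azidothymidine ran alongside as positive control.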

Tobacco mosaic virus [3] = test: Antiviral activity against TMV strain U1 infected in Nicotiana glutinosa leaves assessed as decrease in number of local leaf lesions at 20 uM incubated with virus for 30 mins prior to inoculation on leaves measured 3 to 4 days post-viral infection by half-leaf method; type: functional
How it was run: (§1)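 Half-leaf assay on N. glutinosa. TMV U1 was multiplied in N. tabacum cv. K326, purified, and set to 20 mg/mL by UV absorbance at 260 nm. Compounds were dissolved in DMSO and diluted with water. Virus and compound were mixed for 30 min and applied to the left leaf half; the right half got virus plus matched DMSO. Ningnanmycin served as positive control. Three leaf blades per compound. Inhibition % = (C−T)/C×100 from mean local lesion counts.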

[4] = Therapeutic index, ratio of CC50 for human C8166 cells to EC50 for HIV-1 3B infected in human C8166 cells; type: cell-based; settings: C8166 cells (CC50) and HIV-1 3B infected C8166 cells (EC50)
How it was run: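 CC50 came from MTT cytotoxicity on C8166 cells. EC50 came from inhibition of HIV-1 cytopathic effect in C8166 cells. Azidothymidine was the positive control. The index is CC50 divided by EC50.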

Tobacco mosaic virus [5] = test: Antiviral activity against TMV strain U1 infected in Nicotiana glutinosa leaves assessed as decrease in number of local leaf lesions incubated with virus for 30 mins prior to inoculation on leaves measured 3 to 4 days post-viral infection by half-leaf method; type: functional, organism-based; how it was run: as §1
Tobacco mosaic virus [6] = test: Antiviral activity against TMV strain U1 infected in compound-pretreated Nicotiana glutinosa leaves assessed as inhibition of viral infection at 20 uM incubated with leaf for 6 hrs prior to viral inoculation; type: functional
How it was run: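 Protection assay with TMV U1 on tobacco leaves. Leaves were pretreated with compound at 20 μM for 6 h before virus inoculation. Compounds were dissolved in DMSO and diluted with water; a DMSO solution served as negative control and ningnanmycin as positive control. Inhibition rates are mean ± SD, n = 3.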

| SMILES | EC50 [1] [µg/mL] | CC50 at 72 h [2] [µg/mL] | inhibition at 20 µM (Tobacco mosaic virus [3]) [%] | selectivity ratio [4] | IC50 (Tobacco mosaic virus [5]) [µM] | inhibition at 20 µM (Tobacco mosaic virus [6]) [%] |
| --- | --- | --- | --- | --- | --- | --- |
| COc1cc(O)cc2c1-c1c(O)ccc(O)c1C2=O | 5.47 (≈ 21.2 µM) | 105 (≈ 408 µM) | 17.4 | 19.3 | 98.3 | 16.7 |
| COc1cc(O)cc2c1-c1c(O)cc(O)cc1C2=O | 2.73 (≈ 10.6 µM) | 86.7 (≈ 336 µM) | 7.9 | 31.8 | – | – |
| COc1ccc(/C=C/Cc2ccc(O)c(OC)c2OC)cc1O [CANDENATENIN A] | 3.28 (≈ 10.4 µM) | 145 (≈ 459 µM) | 21.2 | 44.3 | 70.6 | 24 |
| C/C=C/c1cc(OC)c(OC)cc1C(=O)c1cc(OC)c(OC)c(OC)c1 [GRAMNIPHENOL B] | 1.27 (≈ 3.41 µM) | 134 (≈ 361 µM) | – | 106 | – | – |
| COc1ccc2c(c1)C=C[C@@H](c1ccc(O)c(C(=O)CCO)c1OC)O2 [GRAMNIPHENOL C] | 3.28 (≈ 9.2 µM) | 145 (≈ 407 µM) | 48.2 | 44.3 | 20.8 | 56.3 |
| C=C(C)[C@H](O)COc1cc(OC)c2c(c1)C(=O)c1c(O)ccc(O)c1-2 [GRAMNIPHENOL D] | 1.46 (≈ 4.26 µM) | > 200 | 13.3 | > 137 | 129 | 11.4 |
| C=C(C)[C@H](O)COc1cc(OC)c2c(c1)C(=O)c1cc(O)cc(O)c1-2 [GRAMNIPHENOL E] | 1.58 (≈ 4.62 µM) | > 200 | 7.16 | > 127 | – | – |
| CC1(C)C=Cc2cc3cc(-c4ccc(O)cc4)oc3cc2O1 [GRAMNIPHENOL F] | 5.22 (≈ 17.9 µM) | 102 (≈ 351 µM) | 35.8 | 19.6 | 40.8 | 33.8 |
| COc1ccc(-c2cc3cc4c(cc3o2)OC(C)(C)C=C4)cc1 [GRAMNIPHENOL G] | 6.38 (≈ 20.8 µM) | 88.7 (≈ 290 µM) | 32.1 | 13.9 | 57.7 | 36.1 |
| Oc1cc(O)cc(-c2cc3ccc(O)cc3o2)c1 [MORACIN M] | 4.59 (≈ 18.9 µM) | 57.4 (≈ 237 µM) | 13.2 | 12.5 | 128 | 10.2 |
| CNCC(=O)N[C@@H](CO)C(=O)N[C@H]1[C@H](O)[C@@H](O)[C@H](n2ccc(N)nc2=O)O[C@@H]1C(N)=O [NINGNANMYCIN] | – | – | 31.8 | – | 42.2 | 30 |
| Cc1cn([C@H]2C[C@H](N=[N+]=[N-])[C@@H](CO)O2)c(=O)[nH]c1=O [ZIDOVUDINE] | – | > 200 | – | > 5880 | – | – |
